Experimental data from ChEMBL document CHEMBL1135464, “3-Aryl-2-quinolone derivatives: synthesis and characterization of in vitro and in vivo antitumor effects with emphasis on a new therapeutical target connected with cell migration” (J Med Chem, 2002).

What was measured:
MCF7 = assay: Cytotoxicity against Breast cancer cell line MCF-7 using MTT colorimetric assay; type: functional, cell-based; settings: Homo sapiens
Procedure, shortened: (§1)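 Human tumour lines from ATCC were grown at 37 °C in sealed dishes in MEM with 5% FCS. Cells were seeded at 40000 cells/mL in 96-well plates and left 24 h to plate. Each drug was then tested at six concentrations from 10^-5 to 10^-9 M. Growth was read by colorimetric MTT assay.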

A-427 = assay: Cytotoxicity against A-427 nonsmall lung cell line using MTT colorimetric assay; type: functional, cell-based; settings: Homo sapiens; procedure, shortened: as §1
U373 MG = assay: Cytotoxicity against U-373 MG glioblastomas using MTT colorimetric assay; type: functional, cell-based, U-373MG ATCC; settings: Homo sapiens; procedure, shortened: as §1
U-87 MG = assay: Cytotoxicity against U-87 MG glioblastomas using MTT colorimetric assay; type: functional, cell-based, U-87MG ATCC; settings: Homo sapiens; procedure, shortened: as §1
T-24 = assay: Cytotoxicity against T24 bladder cell lines using MTT colorimetric assay; type: functional, cell-based; settings: Homo sapiens; procedure, shortened: as §1
[1] = Evaluated in vivo for maximum tolerated dose and found to be nontoxic; type: ADME, organism-based
J82 = assay: Cytotoxicity against J82 bladder cell lines using MTT colorimetric assay; type: functional, cell-based; settings: Homo sapiens; procedure, shortened: as §1
HCT-15 = assay: Cytotoxicity against HCT-15 colon cell line using MTT colorimetric assay; type: functional, cell-based; settings: Homo sapiens; procedure, shortened: as §1
T47D = assay: Cytotoxicity against Breast cancer cell line T-47D using MTT colorimetric assay; type: functional, cell-based; settings: Homo sapiens; procedure, shortened: as §1
PC-3 = assay: Cytotoxicity against prostate cell line PC-3 using MTT colorimetric assay; type: functional, cell-based; settings: Homo sapiens; procedure, shortened: as §1
LoVo = assay: Cytotoxicity measured on LoVo colon cell line using MTT colorimetric assay; type: functional, cell-based; settings: Homo sapiens; procedure, shortened: as §1
A549 = assay: Cytotoxicity against A549 nonsmall lung cell line using MTT colorimetric assay; type: functional, cell-based; settings: Homo sapiens; procedure, shortened: as §1
A 172 = assay: Cytotoxicity against A-172 glioblastomas using MTT colorimetric assay; type: functional, cell-based; settings: Homo sapiens; procedure, shortened: as §1

COc1ccc(-c2cc3cccc(OC)c3nc2O)cc1
160 mg/kg: MTD [1]
> 10 µM: IC50 (MCF7) | IC50 (A-427) | IC50 (U373 MG) | IC50 (U-87 MG) | IC50 (T-24) | IC50 (J82) | IC50 (HCT-15) | IC50 (T47D) | IC50 (PC-3) | IC50 (LoVo) | IC50 (A549) | IC50 (A 172)

COc1ccc(-c2cc3c(OC)cc(OC)c4c3n(c2=O)CCC4=O)cc1
> 10 µM: IC50 (MCF7) | IC50 (A-427) | IC50 (U373 MG) | IC50 (U-87 MG) | IC50 (T-24) | IC50 (J82) | IC50 (HCT-15) | IC50 (T47D) | IC50 (PC-3) | IC50 (LoVo) | IC50 (A549) | IC50 (A 172)
160 mg/kg: MTD [1]

COc1cccc2cc(-c3ccccc3)c(O)nc12
160 mg/kg: MTD [1]
> 10 µM: IC50 (MCF7) | IC50 (A-427) | IC50 (U373 MG) | IC50 (U-87 MG) | IC50 (T-24) | IC50 (J82) | IC50 (HCT-15) | IC50 (T47D) | IC50 (PC-3) | IC50 (LoVo) | IC50 (A549) | IC50 (A 172)

COc1cc(OC)c2cc(-c3ccc(OC(C)=O)cc3)c(=O)n(C)c2c1
160 mg/kg: MTD [1]
> 10 µM: IC50 (MCF7) | IC50 (A-427) | IC50 (U373 MG) | IC50 (U-87 MG) | IC50 (T-24) | IC50 (J82) | IC50 (HCT-15) | IC50 (T47D) | IC50 (PC-3) | IC50 (LoVo) | IC50 (A549) | IC50 (A 172)

CC(=O)Oc1ccc(-c2cc3c(OC(C)=O)cc(OC(C)=O)cc3n(C)c2=O)cc1
> 10 µM: IC50 (MCF7) | IC50 (A-427) | IC50 (U373 MG) | IC50 (U-87 MG) | IC50 (T-24) | IC50 (J82) | IC50 (HCT-15) | IC50 (T47D) | IC50 (PC-3) | IC50 (LoVo) | IC50 (A549) | IC50 (A 172)
160 mg/kg: MTD [1]

COc1ccc(-c2cc3c(OC)cc(OC)cc3n(CC#N)c2=O)cc1
> 10 µM: IC50 (MCF7) | IC50 (A-427) | IC50 (U373 MG) | IC50 (U-87 MG) | IC50 (T-24) | IC50 (J82) | IC50 (HCT-15) | IC50 (T47D) | IC50 (PC-3) | IC50 (LoVo) | IC50 (A549) | IC50 (A 172)
160 mg/kg: MTD [1]

Cn1c(=O)c(-c2ccc(O)cc2)cc2c(O)cc(O)cc21
> 10 µM: IC50 (MCF7) | IC50 (A-427) | IC50 (U373 MG) | IC50 (U-87 MG) | IC50 (T-24) | IC50 (J82) | IC50 (HCT-15) | IC50 (T47D) | IC50 (PC-3) | IC50 (LoVo) | IC50 (A549) | IC50 (A 172)
160 mg/kg: MTD [1]

COc1ccc(-c2cc3c(OC)cc(OC)cc3n(C)/c2=N\Nc2ccccn2)cc1
160 mg/kg: MTD [1]
> 10 µM: IC50 (MCF7) | IC50 (A-427) | IC50 (U373 MG) | IC50 (U-87 MG) | IC50 (T-24) | IC50 (J82) | IC50 (HCT-15) | IC50 (T47D) | IC50 (PC-3) | IC50 (LoVo) | IC50 (A549) | IC50 (A 172)

COc1ccc(-c2cc3c(OC)cc(OC)cc3n(CCC#N)c2=O)cc1
> 10 µM: IC50 (MCF7) | IC50 (A-427) | IC50 (U373 MG) | IC50 (U-87 MG) | IC50 (T-24) | IC50 (J82) | IC50 (HCT-15) | IC50 (T47D) | IC50 (PC-3) | IC50 (LoVo) | IC50 (A549) | IC50 (A 172)
160 mg/kg: MTD [1]

COc1ccc(-c2cc3c(OC)cc(OC)cc3n(CC(=O)OCc3ccccc3)c2=O)cc1
> 10 µM: IC50 (MCF7) | IC50 (A-427) | IC50 (U373 MG) | IC50 (U-87 MG) | IC50 (T-24) | IC50 (J82) | IC50 (HCT-15) | IC50 (T47D) | IC50 (PC-3) | IC50 (LoVo) | IC50 (A549) | IC50 (A 172)
160 mg/kg: MTD [1]

CCN(CC)C(=O)CCn1c(=O)c(-c2ccc(OC)cc2)cc2c(OC)cc(OC)cc21
> 10 µM: IC50 (MCF7) | IC50 (A-427) | IC50 (U373 MG) | IC50 (U-87 MG) | IC50 (T-24) | IC50 (J82) | IC50 (HCT-15) | IC50 (T47D) | IC50 (PC-3) | IC50 (LoVo) | IC50 (A549) | IC50 (A 172)
160 mg/kg: MTD [1]

COc1ccc(-c2cc3c(OC)cc(OC)cc3n(C)c2=O)cc1
160 mg/kg: MTD [1]
> 10 µM: IC50 (MCF7) | IC50 (A-427) | IC50 (U373 MG) | IC50 (U-87 MG) | IC50 (T-24) | IC50 (J82) | IC50 (HCT-15) | IC50 (T47D) | IC50 (PC-3) | IC50 (LoVo) | IC50 (A549)
